Assay results from different studies.
Compare with care: the assays were run in different laboratories.
Target: Rho-associated protein kinase 1 (ROCK1, Homo sapiens, UniProt Q13464)

Compound	observed	action	technique	concentration	endpoint	value
O=C(Nc1cnn(-c2csc(C(=O)NC3COC3)c2)c1)Nc1ccccc1Cl	enzyme activity	inhibitor	–	5 µM	remaining activity	109%
O=C1Nc2ccc(Cl)cc2C1=Cc1cc(Cl)c(O)c(Cl)c1	cell-free assay	–	–	0.5 µM	remaining signal	93.2%
C[C@@H](c1cccc(C#N)c1)n1cc(Cl)cc(C(N)=O)c1=N	cell-free assay	–	competition with immobilised ligand	1 µM	remaining binding	71%
CC(C)(C)c1nc2c(s1)c1nc(N)ncc1c1ccc(NS(=O)(=O)c3c(F)cccc3F)c(F)c12	enzyme activity	inhibitor	radiometric	1 µM	remaining activity	98%
CC/C(=N\NC(=O)NCc1cccc(O)c1)c1ccc(O)c(C)c1O	enzyme activity	inhibitor	–	0.1 µM	inhibition	65.5%
COc1cc(Cl)c(C(=O)N[C@@H](CN[C@H]2CC[C@@H](N)CC2)Cc2ccc(C#N)cc2)cc1-c1ccc(CN[C@H](C)c2ccc(C)cc2)o1	enzyme activity	inhibitor	–	1 µM	remaining activity	105%
CN(C)C1CCN(CC#Cc2nn(C3CCCC3)c3nc(NCc4ccccc4)ncc23)C1 (centres unmarked)	enzyme activity	inhibitor	FRET	1 µM	inhibition	-1%
COc1ccc2c(c1)O[C@@H](c1ccc(OC)c(OC)c1)C[C@H]2NC(=O)C1(c2ccc3c(c2)OC(F)(F)O3)CC1	cell-free assay	–	competition with immobilised ligand	1 µM	remaining binding	89%
C[S+]([O-])c1ccc(-c2nc(-c3ccncc3)c(-c3ccc(F)cc3)[nH]2)cc1 (centres unmarked)	cell-free assay	–	–	0.5 µM	remaining signal	102%
CCN(CC)CCNC(=O)c1c(C)[nH]c(/C=C2\C(=O)Nc3ccc(F)cc32)c1C	enzyme activity	inhibitor	–	0.3 µM	inhibition	6%
Cc1c[nH]c2nccc(Oc3c(F)cc(Nc4cc(Cl)nc(N)n4)cc3F)c12	cell-free assay	–	competition with immobilised ligand	0.1 µM	remaining binding	0.6%
Cc1cc(NC(=O)c2cccc3cc(-c4cccc5[nH]nc(N)c45)ccc23)ccc1F	enzyme activity	inhibitor	–	0.1 µM	activity vs control	110%
CCCOc1ccc(OC)c(F)c1C(=O)c1ccc(C(=O)N[C@@H]2CNC[C@H]2NC(=O)c2ccc3[nH]ncc3c2)cc1	enzyme activity	inhibitor	–	10 µM	remaining activity	8%
CCCCNc1ncc2c(-c3ccc(F)cc3)nn(C[C@H]3CC[C@H](N)CC3)c2n1	target engagement in cells	inhibitor	chemoproteomics	20 mM	inhibition	54.3%
O=C1NC(=O)c2cc(Nc3ccc(F)cc3)c(Nc3ccc(F)cc3)cc21	cell-free assay	–	–	0.5 µM	remaining signal	96.7%
CC(=O)N1CCC(c2ccc(C(=O)NC(=N)N)cc2C(F)(F)F)CC1	cell-free assay	–	competition with immobilised ligand	1 µM	remaining binding	87%
CC(C)c1ccc(NC(=O)c2cccs2)c(-c2nc3ccccc3[nH]c2=O)c1	enzyme activity	inhibitor	–	1 µM	activity vs control	122%
Nc1ncnc2occ(-c3ccc(NC(=O)Nc4cc(C(F)(F)F)ccc4F)cc3)c12	cell-free assay	inhibitor	–	20 µM	remaining signal	0.1%
COc1cc2ncnc(Nc3ccc(Oc4ccccc4)c(C)c3C)c2cc1OC	enzyme activity	inhibitor	–	1 µM	inhibition	-12%
CN(C)C(=O)Cn1cc(-c2nc(C3(c4ccc(-c5cnc(N)nc5)cc4)CC3)no2)cn1	cell-free assay	–	competition with immobilised ligand	1 µM	remaining binding	83%
CN1CC(Oc2cnc(C#N)cc2-c2ccn3nc(NC(=O)C4CC4)cc3c2)C1	enzyme activity	inhibitor	–	1 µM	inhibition	0%
O=C1NC(c2ccccn2)Sc2ccccc21 (centres unmarked)	cell-free assay	–	competition with immobilised ligand	1 µM	remaining binding	82%
COc1cccc2c(NCc3ccccc3)nc(-n3c(N)nc4ccccc43)nc12	target engagement in cells	inhibitor	chemoproteomics	20 mM	inhibition	2.2%
C[C@@H]1CN(c2cc(-c3nn(C)c4ccc(OC5(C)CC5)cc34)ncn2)C[C@H](C)O1	cell-free assay	–	competition with immobilised ligand	1 µM	remaining binding	100%
Cc1ccc(Nc2nccc(N(C)c3ccc4c(C)n(C)nc4c3)n2)cc1S(N)(=O)=O	enzyme activity	inhibitor	–	10 µM	inhibition	18%
Cc1nc(N2CC[C@@H](O)C2)ncc1-c1cc(C(F)(F)F)cc2[nH]ncc12	binding	–	competition with immobilised ligand	1 µM	remaining binding	91%
Cc1cnc(NC2CCOCC2)nc1-n1cnc(C(=O)NC(CN)c2cc(F)cc(Cl)c2)c1 (centres unmarked)	enzyme activity	inhibitor	radiometric	1 µM	remaining activity	62%
Cn1cncc1C1=CN(c2ncnc3[nH]cnc23)CCS1	enzyme activity	inhibitor	radiometric	2 µM	inhibition	88.6%
CNC(=O)c1cc(Oc2ccc(NC(=O)Nc3ccc(Cl)c(C(F)(F)F)c3)cc2)ccn1	enzyme activity	inhibitor	–	10 µM	inhibition	8%
